Measurements from PMC3178889 (Nature neuroscience, 2011).
Entries after “also recorded” stand apart in the source; their conditions may differ. One block for each substance: values may come before it. No end group written: not given here. *: point of attachment. Myristoyl = CCCCCCCCCCCCCC(=O)*; Lauroyl = CCCCCCCCCCCC(=O)*

Legend:
binding of Tα to UNC119 = system: binding of Tα to UNC119; set-up: species or system bovine; settings: GST-UNC119 pulldown from retina lysate in the presence of peptide; immunoblot
human UNC119 = human UNC119 (Homo sapiens, UniProt Q13432); test: Isothermal titration calorimetry; type: binding; settings: ITC; for binding relative to the lauroyl Tα peptide: compared with lauroyl-GAGASAEEKH
GST-UNC119 = GST-UNC119 pulldown of proteins from retina lysates or HEK cells; type: binding, bovine
rod photoreceptors = settings: passive diffusion after light activation; cited from earlier work
Tα = test: GST-UNC119B pulldown from bovine retina lysate; type: binding; settings: unpublished results of the authors
transducin = settings: absence of rhodopsin; cited from earlier work
[1] = system: GTPase activity of Tα (purified Tαβγ); test: GTPase activity of purified Tαβγ in the presence of depleted ROS membranes; type: biochemical
In short: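 Purified native transducin (Tαβγ) reconstituted with depleted rod outer segment membranes, which carry rhodopsin and a trace of residual transducin. […] Components (transducin, UNC119, depleted membranes) checked by SDS-PAGE.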

competition for binding of Tα to UNC119 (binding of Tα to UNC119): did not
Substance: GAGASAEEKH

competition for binding of Tα to UNC119 (binding of Tα to UNC119): competes for binding
Substance: Lauroyl-GAGASAEEKH

binding relative to the lauroyl Tα peptide (human UNC119; listed as Lauroyl-ODR-3): more than one order of magnitude weaker | binding relative to the lauroyl Tα peptide (human UNC119; listed as ODR-3 N-terminal peptide): lower affinity interaction
Substance: Lauroyl-GSCQSNENSE

interaction with recombinant human UNC119 (human UNC119): tight binding | number of binding sites (human UNC119; one-site model): single site
Substance: Myristoyl-GAGASAEEKH

Substance: Tα(G2A): Tα with G2 replaced with alanine, a mutation preventing Tα acylation
interaction with GST-UNC119 in pulldown of protein expressed in HEK cells (GST-UNC119; bovine Tα or Tα(G2A) expressed in HEK cells, anti-Tα blot): does not interact; also recorded: did not interact

Substance: Tα: rod photoreceptor transducin α-subunit
t1/2 of light-induced translocation to the inner segment (rod photoreceptors): 3 to 5 min | interaction with GST-UNC119 in pulldown from retina lysate (GST-UNC119; bovine or mouse retina lysate, Coomassie/LC-MS/MS or immunoblot): UNC119 interacts with Tα; also recorded: is pulled down

Substance: Tβγ: transducin βγ subunits
t1/2 of light-induced translocation to the inner segment (rod photoreceptors): approximately 12 min

Substance: UNC119B: isoform encoded by UNC119B gene, 61% similar and 52% identical to UNC119
pulldown of Tα by GST-UNC119B (Tα): pulls down Tα from bovine retina lysate

Substance: transducin: purified native heterotrimeric transducin
GTP/GDP exchange rate constant (transducin): 10^−4 /sec | Kcat of GTPase ([1]; depleted ROS membranes reconstituted with transducin): 1.5 moles GTPhydrolyzed/mol transducin/min | GTPase activity rate of the reconstituted system ([1]; purified Tαβγ in the presence of ROS membranes, Fig. 5C red line): 1.5 mole GTP/min
